ChEMBL document CHEMBL4689842, “EUbOPEN Chemogenomics Library wave 1” (2021)

Tested on: HEK-293T
Test: Multiplex assay against HEK293T;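 for Population Tubulin-Different-Phenotype (%): share of the cells with healthy nuclei that show this phenotype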
Assay type: toxicity, cell-based
Conditions: human
Summary of the method: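 Imaging took place on a CQ1 microscope at 37°C and 5% CO2 once compound had been added to live cells stained at seeding with Hoechst33342, BioTracker Green Microtubule Cytoskeleton Dye, MitoTracker Red and Annexin V Alexa Fluor 680. CellPathfinder machine-learning gating classed cells as Hoechst high-intensity objects or normal cells, classed normal cells as having healthy, pyknosed or fragmented nuclei, and classed pyknosed cells as mitotic or apoptotic. Tubulin, mitochondrial-mass and membrane-permeability phenotypes are per cents of the healthy-nucleus cells.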

[1] = 12 h, 1 µM, compound concentration 1 uM, replicate 1
[2] = 12 h, 1 µM, compound concentration 1 uM, replicate 2
[3] = 12 h, 10 µM, compound concentration 10 uM, replicate 1
[4] = 12 h, 10 µM, compound concentration 10 uM, replicate 2
[5] = 24 h, 1 µM, compound concentration 1 uM, replicate 1
[6] = 24 h, 1 µM, compound concentration 1 uM, replicate 2
[7] = 24 h, 10 µM, compound concentration 10 uM, replicate 1
[8] = 24 h, 10 µM, compound concentration 10 uM, replicate 2
[9] = 48 h, 1 µM, compound concentration 1 uM, replicate 1
[10] = 48 h, 1 µM, compound concentration 1 uM, replicate 2
[11] = 48 h, 10 µM, compound concentration 10 uM, replicate 1
[12] = 48 h, 10 µM, compound concentration 10 uM, replicate 2

Cc1cc(C)c(S(=O)(=O)N(Cc2ccc(-c3cccc(S(C)(=O)=O)c3)cc2)Cc2ccc(C(F)(F)F)o2)c(C)c1
Population Apoptotic (%) [1]: 47%
Population Fragmented Nuclei (%) [1]: 13%
Population Healthy Nuclei (%) [1]: 36%
Population Hoechst High Intensity Objects (%) [1]: 10%
Population Membrane Permeable-Phenotype (%) [1]: 3%
Population Mitochondria Different-Phenotype (%) [1]: 81%
Population Mitotic Cells (%) [1]: 52%
Population Normal (%) [1]: 89%
Population Pyknosed Nuclei (%) [1]: 49%
Population Tubulin-Different-Phenotype (%) [1]: 59%
Total Cell Count [1]: 263
Population Apoptotic (%) [2]: 13%
Population Fragmented Nuclei (%) [2]: 6%
Population Healthy Nuclei (%) [2]: 49%
Population Hoechst High Intensity Objects (%) [2]: 4%
Population Membrane Permeable-Phenotype (%) [2]: 9%
Population Mitochondria Different-Phenotype (%) [2]: 13%
Population Mitotic Cells (%) [2]: 86%
Population Normal (%) [2]: 95%
Population Pyknosed Nuclei (%) [2]: 43%
Population Tubulin-Different-Phenotype (%) [2]: 9%
Total Cell Count [2]: 213
Population Apoptotic (%) [3]: 52%
Population Fragmented Nuclei (%) [3]: 12%
Population Healthy Nuclei (%) [3]: 35%
Population Hoechst High Intensity Objects (%) [3]: 14%
Population Membrane Permeable-Phenotype (%) [3]: 10%
Population Mitochondria Different-Phenotype (%) [3]: 89%
Population Mitotic Cells (%) [3]: 47%
Population Normal (%) [3]: 85%
Population Pyknosed Nuclei (%) [3]: 51%
Population Tubulin-Different-Phenotype (%) [3]: 90%
Total Cell Count [3]: 216
Population Apoptotic (%) [4]: 6%
Population Fragmented Nuclei (%) [4]: 9%
Population Healthy Nuclei (%) [4]: 48%
Population Hoechst High Intensity Objects (%) [4]: 2%
Population Membrane Permeable-Phenotype (%) [4]: 5%
Population Mitochondria Different-Phenotype (%) [4]: 20%
Population Mitotic Cells (%) [4]: 93%
Population Normal (%) [4]: 97%
Population Pyknosed Nuclei (%) [4]: 41%
Population Tubulin-Different-Phenotype (%) [4]: 16%
Total Cell Count [4]: 145
Population Apoptotic (%) [5]: 43%
Population Fragmented Nuclei (%) [5]: 13%
Population Healthy Nuclei (%) [5]: 44%
Population Hoechst High Intensity Objects (%) [5]: 9%
Population Membrane Permeable-Phenotype (%) [5]: 2%
Population Mitochondria Different-Phenotype (%) [5]: 66%
Population Mitotic Cells (%) [5]: 56%
Population Normal (%) [5]: 90%
Population Pyknosed Nuclei (%) [5]: 42%
Population Tubulin-Different-Phenotype (%) [5]: 49%
Total Cell Count [5]: 304
Population Apoptotic (%) [6]: 9%
Population Fragmented Nuclei (%) [6]: 6%
Population Healthy Nuclei (%) [6]: 64%
Population Hoechst High Intensity Objects (%) [6]: 2%
Population Membrane Permeable-Phenotype (%) [6]: 10%
Population Mitochondria Different-Phenotype (%) [6]: 10%
Population Mitotic Cells (%) [6]: 90%
Population Normal (%) [6]: 97%
Population Pyknosed Nuclei (%) [6]: 29%
Population Tubulin-Different-Phenotype (%) [6]: 29%
Total Cell Count [6]: 261
Population Apoptotic (%) [7]: 52%
Population Fragmented Nuclei (%) [7]: 13%
Population Healthy Nuclei (%) [7]: 38%
Population Hoechst High Intensity Objects (%) [7]: 15%
Population Membrane Permeable-Phenotype (%) [7]: 9%
Population Mitochondria Different-Phenotype (%) [7]: 74%
Population Mitotic Cells (%) [7]: 47%
Population Normal (%) [7]: 84%
Population Pyknosed Nuclei (%) [7]: 48%
Population Tubulin-Different-Phenotype (%) [7]: 89%
Total Cell Count [7]: 225
Population Apoptotic (%) [8]: 11%
Population Fragmented Nuclei (%) [8]: 7%
Population Healthy Nuclei (%) [8]: 72%
Population Hoechst High Intensity Objects (%) [8]: 3%
Population Membrane Permeable-Phenotype (%) [8]: 6%
Population Mitochondria Different-Phenotype (%) [8]: 10%
Population Mitotic Cells (%) [8]: 88%
Population Normal (%) [8]: 96%
Population Pyknosed Nuclei (%) [8]: 19%
Population Tubulin-Different-Phenotype (%) [8]: 24%
Total Cell Count [8]: 187
Population Apoptotic (%) [9]: 46%
Population Fragmented Nuclei (%) [9]: 13%
Population Healthy Nuclei (%) [9]: 61%
Population Hoechst High Intensity Objects (%) [9]: 8%
Population Membrane Permeable-Phenotype (%) [9]: 4%
Population Mitochondria Different-Phenotype (%) [9]: 38%
Population Mitotic Cells (%) [9]: 53%
Population Normal (%) [9]: 91%
Population Pyknosed Nuclei (%) [9]: 25%
Population Tubulin-Different-Phenotype (%) [9]: 39%
Total Cell Count [9]: 387
Population Apoptotic (%) [10]: 9%
Population Fragmented Nuclei (%) [10]: 6%
Population Healthy Nuclei (%) [10]: 81%
Population Hoechst High Intensity Objects (%) [10]: 2%
Population Membrane Permeable-Phenotype (%) [10]: 7%
Population Mitochondria Different-Phenotype (%) [10]: 5%
Population Mitotic Cells (%) [10]: 90%
Population Normal (%) [10]: 97%
Population Pyknosed Nuclei (%) [10]: 11%
Population Tubulin-Different-Phenotype (%) [10]: 20%
Total Cell Count [10]: 474
Population Apoptotic (%) [11]: 45%
Population Fragmented Nuclei (%) [11]: 13%
Population Healthy Nuclei (%) [11]: 60%
Population Hoechst High Intensity Objects (%) [11]: 6%
Population Membrane Permeable-Phenotype (%) [11]: 7%
Population Mitochondria Different-Phenotype (%) [11]: 57%
Population Mitotic Cells (%) [11]: 54%
Population Normal (%) [11]: 93%
Population Pyknosed Nuclei (%) [11]: 25%
Population Tubulin-Different-Phenotype (%) [11]: 80%
Total Cell Count [11]: 302
Population Apoptotic (%) [12]: 16%
Population Fragmented Nuclei (%) [12]: 8%
Population Healthy Nuclei (%) [12]: 84%
Population Hoechst High Intensity Objects (%) [12]: 1%
Population Membrane Permeable-Phenotype (%) [12]: 3%
Population Mitochondria Different-Phenotype (%) [12]: 3%
Population Mitotic Cells (%) [12]: 84%
Population Normal (%) [12]: 98%
Population Pyknosed Nuclei (%) [12]: 6%
Population Tubulin-Different-Phenotype (%) [12]: 9%
Total Cell Count [12]: 367

CCN1CCN(c2ccc(Nc3cc(N(C)C(=O)Nc4c(Cl)c(OC)cc(OC)c4Cl)ncn3)cc2)CC1 [INFIGRATINIB]
Population Apoptotic (%) [1]: 26%
Population Fragmented Nuclei (%) [1]: 18%
Population Healthy Nuclei (%) [1]: 37%
Population Hoechst High Intensity Objects (%) [1]: 19%
Population Membrane Permeable-Phenotype (%) [1]: 18%
Population Mitochondria Different-Phenotype (%) [1]: 14%
Population Mitotic Cells (%) [1]: 73%
Population Normal (%) [1]: 80%
Population Pyknosed Nuclei (%) [1]: 44%
Population Tubulin-Different-Phenotype (%) [1]: 52%
Total Cell Count [1]: 470
Population Apoptotic (%) [2]: 14%
Population Fragmented Nuclei (%) [2]: 4%
Population Healthy Nuclei (%) [2]: 84%
Population Hoechst High Intensity Objects (%) [2]: 3%
Population Membrane Permeable-Phenotype (%) [2]: 6%
Population Mitochondria Different-Phenotype (%) [2]: 27%
Population Mitotic Cells (%) [2]: 85%
Population Normal (%) [2]: 96%
Population Pyknosed Nuclei (%) [2]: 11%
Population Tubulin-Different-Phenotype (%) [2]: 81%
Total Cell Count [2]: 1084
Population Apoptotic (%) [3]: 18%
Population Fragmented Nuclei (%) [3]: 19%
Population Healthy Nuclei (%) [3]: 56%
Population Hoechst High Intensity Objects (%) [3]: 14%
Population Membrane Permeable-Phenotype (%) [3]: 7%
Population Mitochondria Different-Phenotype (%) [3]: 10%
Population Mitotic Cells (%) [3]: 81%
Population Normal (%) [3]: 85%
Population Pyknosed Nuclei (%) [3]: 23%
Population Tubulin-Different-Phenotype (%) [3]: 13%
Total Cell Count [3]: 527
Population Apoptotic (%) [4]: 9%
Population Fragmented Nuclei (%) [4]: 7%
Population Healthy Nuclei (%) [4]: 87%
Population Hoechst High Intensity Objects (%) [4]: 2%
Population Membrane Permeable-Phenotype (%) [4]: 5%
Population Mitochondria Different-Phenotype (%) [4]: 11%
Population Mitotic Cells (%) [4]: 90%
Population Normal (%) [4]: 97%
Population Pyknosed Nuclei (%) [4]: 5%
Population Tubulin-Different-Phenotype (%) [4]: 24%
Total Cell Count [4]: 1732
Population Apoptotic (%) [5]: 37%
Population Fragmented Nuclei (%) [5]: 16%
Population Healthy Nuclei (%) [5]: 60%
Population Hoechst High Intensity Objects (%) [5]: 19%
Population Membrane Permeable-Phenotype (%) [5]: 10%
Population Mitochondria Different-Phenotype (%) [5]: 31%
Population Mitotic Cells (%) [5]: 62%
Population Normal (%) [5]: 80%
Population Pyknosed Nuclei (%) [5]: 23%
Population Tubulin-Different-Phenotype (%) [5]: 78%
Total Cell Count [5]: 436
Population Apoptotic (%) [6]: 6%
Population Fragmented Nuclei (%) [6]: 7%
Population Healthy Nuclei (%) [6]: 82%
Population Hoechst High Intensity Objects (%) [6]: 5%
Population Membrane Permeable-Phenotype (%) [6]: 9%
Population Mitochondria Different-Phenotype (%) [6]: 20%
Population Mitotic Cells (%) [6]: 93%
Population Normal (%) [6]: 94%
Population Pyknosed Nuclei (%) [6]: 9%
Population Tubulin-Different-Phenotype (%) [6]: 87%
Total Cell Count [6]: 1343
Population Apoptotic (%) [7]: 19%
Population Fragmented Nuclei (%) [7]: 13%
Population Healthy Nuclei (%) [7]: 76%
Population Hoechst High Intensity Objects (%) [7]: 10%
Population Membrane Permeable-Phenotype (%) [7]: 15%
Population Mitochondria Different-Phenotype (%) [7]: 4%
Population Mitotic Cells (%) [7]: 80%
Population Normal (%) [7]: 89%
Population Pyknosed Nuclei (%) [7]: 9%
Population Tubulin-Different-Phenotype (%) [7]: 24%
Total Cell Count [7]: 608
Population Apoptotic (%) [8]: 10%
Population Fragmented Nuclei (%) [8]: 23%
Population Healthy Nuclei (%) [8]: 74%
Population Hoechst High Intensity Objects (%) [8]: 4%
Population Membrane Permeable-Phenotype (%) [8]: 11%
Population Mitochondria Different-Phenotype (%) [8]: 2%
Population Mitotic Cells (%) [8]: 90%
Population Normal (%) [8]: 95%
Population Pyknosed Nuclei (%) [8]: 2%
Population Tubulin-Different-Phenotype (%) [8]: 26%
Total Cell Count [8]: 3002
